Series [1] addresses 5-hydroxytryptamine receptor 6 (Homo sapiens, UniProt P50406). Put plainly: Binding affinity against human 5-hydroxytryptamine 6 receptor.
The nature of series [2]: Plasma Clearance measured at steady-state following iv infusion at 0.6 mg/kg/h in rats. The class given is ADME, organism-based. The arrangement: route intravenous. The note with it: rat, 0.6 mg/kg/h infusion.
The species named for series [3] is Rattus norvegicus. As to the kind of experiment: Blood: Brain distribution ratio is determined in rat. The class given is ADME, organism-based. The essentials:
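Rats received iv infusion for 8 h, and the brain:blood ratio was taken at steady state.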

5-hydroxytryptamine receptor 6, sequence (P50406 whole entry, the tested form may be a part): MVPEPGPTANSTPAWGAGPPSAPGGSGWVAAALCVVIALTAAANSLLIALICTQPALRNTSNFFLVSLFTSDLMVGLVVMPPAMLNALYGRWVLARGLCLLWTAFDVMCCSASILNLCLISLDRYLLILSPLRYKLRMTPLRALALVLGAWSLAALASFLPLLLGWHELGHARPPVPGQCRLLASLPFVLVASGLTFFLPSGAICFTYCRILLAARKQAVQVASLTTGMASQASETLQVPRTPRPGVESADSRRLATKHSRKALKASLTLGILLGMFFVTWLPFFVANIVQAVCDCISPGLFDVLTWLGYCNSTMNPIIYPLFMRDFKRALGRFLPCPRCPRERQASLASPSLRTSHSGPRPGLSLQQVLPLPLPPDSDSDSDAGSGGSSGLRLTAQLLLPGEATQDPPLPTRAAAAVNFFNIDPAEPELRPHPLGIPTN

One may read the Ki as a measure of affinity in units of concentration, obtained from inhibition or displacement. The low end stands for higher affinity, the high end for lower affinity. For the compound `COc1ccc(S(=O)(=O)Nc2cc(Br)cc(F)c2Cl)cc1N1CCNCC1`, the affinity in series [1], expressed as Ki, was 3.16 nM. The same measure, in the same setting: with `COc1ccc(S(=O)(=O)N2CCc3cc(I)ccc32)cc1N1CCNCC1` the figure was 3.98 nM; with `COc1ccc(S(=O)(=O)Nc2cc(Br)cc(Br)c2F)cc1N1CCNCC1`, 2.51 nM.

`COc1ccc(S(=O)(=O)Nc2cc(Cl)cc(Cl)c2Br)cc1N1CCNCC1` gave an inhibition constant Ki in series [1] of 3.16 nM.

In series [1], `COc1ccc(S(=O)(=O)Nc2cc(I)ccc2C)cc1N1CCNCC1` showed a Ki of 0.794 nM. As for `COc1ccc(S(=O)(=O)Nc2cc([N+](=O)[O-])ccc2C)cc1N1CCNCC1`, in series [1], the inhibition constant (Ki) is 20 nM. Broadly, the clearance is a measure of how efficiently the substance is removed, as volume per time. Low readings indicate a low capacity for elimination, high ones a high capacity for elimination. As for `COc1ccc(S(=O)(=O)N2CCc3c(Cl)ccc(Cl)c3C2)cc1N1CCNCC1`, the clearance in series [2] is 76 mL/min/kg. `COc1ccc(S(=O)(=O)Nc2ccc(Cl)cc2C(F)(F)F)cc1N1CCNCC1` had an inhibition constant Ki in series [1] of 25.1 nM. Still for that read-out and setting: with `COc1ccc(S(=O)(=O)Nc2cccc(Br)c2)cc1N1CCNCC1` the figure was 1.26 nM; with `COc1ccc(Cl)cc1NS(=O)(=O)c1ccc(OC)c(N2CCNCC2)c1`, 1.26 nM. In the case of `COc1ccc(S(=O)(=O)Nc2ccc(Cl)c(Cl)c2)cc1N1CCNCC1`, the affinity in series [1] corresponds to a Ki of 2.51 nM. On the same count and under the same terms, with `COc1ccc(S(=O)(=O)N2CCCc3c(Cl)cc(Cl)cc32)cc1N1CCNCC1` the figure was 0.794 nM. With `COc1ccc(S(=O)(=O)Nc2cccc(I)c2)cc1N1CCNCC1`, the affinity in series [1] corresponds to a Ki of 0.501 nM. Besides, in series [2], the clearance came to 58 mL/min/kg. The Distribution ratio in series [3] is recorded as 0.13.

With `COc1ccc(S(=O)(=O)Nc2ccc(I)cc2)cc1N1CCNCC1`, the affinity in series [1], expressed as Ki, was 2 nM. On to `COc1ccc(S(=O)(=O)N2CCc3cccc(Cl)c3C2)cc1N1CCNCC1`, for which, in series [2], the clearance was 83 mL/min/kg. In the case of `COc1ccc(C(F)(F)F)cc1NS(=O)(=O)c1ccc(OC)c(N2CCNCC2)c1`, the Ki in series [1] was 3.98 nM. In series [1], `COc1ccc(S(=O)(=O)Nc2cc(F)cc(F)c2Cl)cc1N1CCNCC1` had a Ki of 31.6 nM.

In the case of `COc1ccc(S(=O)(=O)N2CCCc3cc(Br)ccc32)cc1N1CCNCC1`, the inhibition constant (Ki) in series [1] was 3.16 nM. On the same count and under the same terms, with `COc1ccc(S(=O)(=O)Nc2cc(Br)cc(Br)c2)cc1N1CCNCC1` the figure was 0.501 nM; with `COc1ccc(S(=O)(=O)Nc2cc(Br)cc(Br)c2Br)cc1N1CCNCC1`, 2.51 nM; with `COc1ccc(S(=O)(=O)N2CCCc3ccc(Br)cc32)cc1N1CCNCC1`, 0.316 nM. `COc1ccc(S(=O)(=O)Nc2cc(Br)cc(Cl)c2Cl)cc1N1CCNCC1` showed a Ki in series [1] of 3.98 nM.

In series [1], `COc1ccc(S(=O)(=O)Nc2ccccc2C(C)C)cc1N1CCNCC1` had an inhibition constant (Ki) of 1 nM. This compound also gave a clearance in series [2] of 52 mL/min/kg. With `COc1ccc(S(=O)(=O)Nc2c(F)cc(Br)cc2F)cc1N1CCNCC1`, the affinity in series [1], expressed as Ki, was 158 nM. Regarding `COc1ccc(S(=O)(=O)Nc2cc(Br)cc(Cl)c2Br)cc1N1CCNCC1`, in series [1], the inhibitory constant (Ki) was 3.98 nM. On the same count and under the same terms, with `COc1ccc(S(=O)(=O)Nc2ccc(C)cc2Br)cc1N1CCNCC1` the figure was 7.94 nM; with `COc1ccc(S(=O)(=O)Nc2cc(Cl)cc(Br)c2Cl)cc1N1CCNCC1`, 2 nM. On the same count and under the same terms, under `COc1ccc(S(=O)(=O)Nc2cc(Br)cc(Br)c2Cl)cc1N1CCNCC1` stands 2.51 nM; under `COc1ccc(S(=O)(=O)Nc2cccc(Cl)c2)cc1N1CCNCC1`, 1.26 nM; under `COc1cc(Cl)c(C)cc1NS(=O)(=O)c1ccc(OC)c(N2CCNCC2)c1`, 2 nM. Take `COc1ccc(S(=O)(=O)N2c3ccccc3CC2(C)C)cc1N1CCNCC1`: in series [1], affinity was put at a Ki of 0.794 nM.

The compound `COc1ccc(S(=O)(=O)Nc2ccccc2Br)cc1N1CCNCC1` showed a Ki in series [1] of 1.58 nM. In series [2], this compound yielded a clearance of 60 mL/min/kg. For the same compound, the Distribution ratio in series [3] was found to be 0.24. In series [1], `COc1ccc(S(=O)(=O)N2CCc3cc(C)c(C(F)(F)F)cc32)cc1N1CCNCC1` had an inhibition constant (Ki) of 3.98 nM. Besides, the clearance in series [2] is 73 mL/min/kg. Besides, the Distribution ratio in series [3] turned out to be 0.41. In series [1], `COc1ccc(S(=O)(=O)Nc2cc(Cl)c(Cl)cc2Cl)cc1N1CCNCC1` showed a Ki of 5.01 nM.
